Measured values of several laboratories.
Matrix: plasma

SMILES | system | conditions | measurement | value
C=CC(=O)N1CCC([C@@H]2CCNc3c(C(N)=O)c(-c4ccc(Oc5ccccc5)cc4)nn32)CC1 | Sprague-Dawley rat | oral, 16 mg/kg | MRT(0-t) | 3.81 h
C[C@H]1Oc2cc(cnc2N)-c2c(nn(C)c2C#N)CN(C)C(=O)c2ccc(F)cc21 | male Sprague-Dawley rat | oral, 5 mg/kg, single dose | MRT(0-inf) | 8.14 h
COc1ccc(N(Cc2csc(-c3ccccc3)n2)C(=O)CCCCCC(=O)NO)cc1 | female Sprague-Dawley rat | intravenous, 5 mg/kg | MRT | 0.39 h
O=C1CCC(N2Cc3cc(C4CCN(Cc5ccccc5)CC4)ccc3C2=O)C(=O)N1 (stereo not shown) | male Sprague-Dawley rat | intravenous, 1 mg/kg | MRT(0-inf) | 4.13 h
CCOc1c([C@H](C)n2nc(C)c3c(N)ncnc32)cc(Cl)c(F)c1[C@@H]1CNC(=O)C1 | male Sprague-Dawley rat | oral, 2 mg/kg, single dose | MRT(0-inf) | 8.49 h
C[C@@]12C[C@@]3(O)O[C@@H](O1)[C@]1(COC(=O)c4ccccc4)[C@H]3C[C@@]12O[C@@H]1O[C@H](CO)[C@@H](O)[C@H](O)[C@H]1O | male Sprague-Dawley rat | oral, 80 mg/kg | MRT(0-t) | 5.13 h
CONC(=O)c1cccc2c1cc(C)n2-c1nc2c(c(NCc3ccccc3)n1)CCCN2 | male Sprague-Dawley rat | intravenous, 1 mg/kg, single dose | MRT | 3.6 h
COc1cc(-c2cc(C(C)=O)n3ccccc23)c(OC)cc1Cn1ccnc1 | male Sprague-Dawley rat | oral, 5 mg/kg | MRT(0-t) | 1.73 h
Cn1c(=O)c2[nH]cnc2n(C)c1=O | male Sprague-Dawley rat | intravenous, 11.25 mg/kg | MRT(0-t) | 3.3 h
COc1nc(-c2cccc(-c3ccccc3)c2C)ccc1CNCCNC(=O)CCCCCCCCCCC(=O)N1CCN(CCNC(=O)c2cc3c(=O)n4cccc(C)c4nc3n(CCc3cccs3)c2=N)CC1 | male Sprague-Dawley rat | intraperitoneal, 4 mg/kg | MRT(0-t) | 7.1 h
